Source: ChEMBL document CHEMBL1208768, “Synthesis, selective anti-Helicobacter pylori activity, and cytotoxicity of novel N-substituted-2-oxo-2H-1-benzopyran-3-carboxamides” (Bioorg Med Chem Lett, 2010)
Values after ≈ are worked out from the molar mass of the structure shown. Active and inactive are the calls of the source. No cut-off for these calls is given here.

How the values were obtained:
Staphylococcus aureus = test: Antibacterial activity against Staphylococcus aureus after 18 to 22 hrs by broth microdilution method; type: functional
How it was run: (§1)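 Clinical respiratory-tract isolates from patients, subcultured for purity and identified conventionally. Broth microdilution per NCCLS in Mueller–Hinton II broth; each plate had growth controls (bacteria, no compound) and medium-only controls. Incubation 18–22 h at 35 °C. MIC taken as the lowest concentration giving complete growth inhibition by unaided eye.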

[1] = test system: Staphylococcus epidermidis; test: Antibacterial activity against Staphylococcus epidermidis after 18 to 22 hrs by broth microdilution method; type: functional; how it was run: as §1
Staphylococcus hominis = test: Antibacterial activity against Staphylococcus hominis after 18 to 22 hrs by broth microdilution method; type: functional; how it was run: as §1
[2] = test system: Staphylococcus haemolyticus; test: Antibacterial activity against Staphylococcus haemolyticus after 18 to 22 hrs by broth microdilution method; type: functional; how it was run: as §1
Enterococcus faecalis = test: Antibacterial activity against Streptococcus faecalis after 18 to 22 hrs by broth microdilution method; type: functional; how it was run: as §1
Escherichia coli = test: Antibacterial activity against Escherichia coli after 18 to 22 hrs by broth microdilution method; type: functional; how it was run: as §1
Klebsiella pneumoniae = test: Antibacterial activity against Klebsiella pneumoniae after 18 to 22 hrs by broth microdilution method; type: functional; how it was run: as §1
Klebsiella oxytoca = test: Antibacterial activity against Klebsiella oxytoca after 18 to 22 hrs by broth microdilution method; type: functional; how it was run: as §1
Enterobacter = test: Antibacterial activity against Enterobacter after 18 to 22 hrs by broth microdilution method; type: functional; how it was run: as §1
Klebsiella aerogenes = test: Antibacterial activity against Enterobacter aerogenes after 18 to 22 hrs by broth microdilution method; type: functional; how it was run: as §1
Citrobacter freundii = test: Antibacterial activity against Citrobacter freundii after 18 to 22 hrs by broth microdilution method; type: functional; how it was run: as §1
Proteus vulgaris = test: Antibacterial activity against Proteus vulgaris after 18 to 22 hrs by broth microdilution method; type: functional; how it was run: as §1
Candida albicans = test: Antifungal activity against Candida albicans after 24 hrs by broth microdilution method; type: functional
How it was run: (§2)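 Candida isolates from respiratory-tract specimens, tested by NCCLS broth microdilution in Sabouraud dextrose broth. Serial compound dilutions inoculated to 10³/mL, with fungus-only and medium-only controls. Incubated 24 h at 37 °C. MIC was the lowest concentration with complete visible growth inhibition.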

[Candida] sake = Antifungal activity against Candida sake after 24 hrs by broth microdilution method; type: functional; conditions: Fermentozyma sake; how it was run: as §2
Pichia kudriavzevii = test: Antifungal activity against Candida krusei after 24 hrs by broth microdilution method; type: functional; how it was run: as §2
Helicobacter pylori [3] = test: Antibacterial activity against Helicobacter pylori ATCC 43504 clinical isolates after 72 hrs by agar dilution method; type: functional; conditions: ATCC 43504, 72 h
How it was run: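 Agar dilution per NCCLS. Twenty clinical strains from duodenal ulcer or gastritis patients, with ATCC 43504 as control in each session, were subcultured twice on Columbia agar plus 10% horse serum and 0.25% yeast extract (72 h, 37 °C, 10% CO₂). Inoculum of 0.5 McFarland in Wilkins Chalgren broth, about 5 × 10⁵ CFU/spot by Steer's replicator. Plates held twofold compound dilutions down to 0.0039 µg/mL and were incubated 72 h at 37 °C, 10% CO₂. MIC was the lowest concentration inhibiting visible growth.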

Helicobacter pylori [4] = test: Antibacterial activity against metronidazole-resistant Helicobacter pylori NCTC 11637 after 72 hrs by agar dilution method; type: functional; conditions: NCTC 11637, 72 h
How it was run: (§3)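 H. pylori clinical isolates (ATCC 43504 control each session) stored at -80 °C and subcultured twice on Columbia agar with 10% horse serum and 0.25% yeast extract. Suspensions of 0.5 McFarland were spotted by Steer's replicator at about 5 × 10⁵ CFU/spot onto agar with twofold compound dilutions. Plates were incubated 72 h at 37 °C in 10% CO₂. MIC was the lowest concentration without visible growth.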

Helicobacter pylori [5] = test: Antibacterial activity against metronidazole-resistant Helicobacter pylori isolate 1 after 72 hrs by agar dilution method; type: functional; conditions: isolate 1, 72 h; how it was run: as §3
Helicobacter pylori [6] = test: Antibacterial activity against metronidazole-resistant Helicobacter pylori isolate 8 after 72 hrs by agar dilution method; type: functional; conditions: isolate 8, 72 h; how it was run: as §3
Helicobacter pylori [7] = test: Antibacterial activity against metronidazole-resistant Helicobacter pylori isolate 18 after 72 hrs by agar dilution method; type: functional; conditions: isolate 18, 72 h; how it was run: as §3
Helicobacter pylori [8] = test: Antibacterial activity against metronidazole-resistant Helicobacter pylori isolate 20 after 72 hrs by agar dilution method; type: functional; conditions: isolate 20, 72 h; how it was run: as §3
AGS [9] = test: Antiinflammatory activity in human AGS cells assessed as inhibition of IL-8 production at 5 ug/mL after 24 hrs; type: functional, cell-based
How it was run: (§4)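 AGS gastric adenocarcinoma cells were grown in F-12K with 10% FBS. They were seeded at 1 × 10⁵/mL for 24 h, preincubated 1 h with compound at 5 or 0.5 µg/mL, then exposed to H. pylori.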

AGS [10] = test: Antiinflammatory activity in human AGS cells assessed as inhibition of IL-8 production at 0.5 ug/mL after 24 hrs; type: functional, cell-based; how it was run: as §4

| SMILES | MIC (Staphylococcus aureus) [µg/mL] | MIC [1] [µg/mL] | MIC (Staphylococcus hominis) [µg/mL] | MIC [2] [µg/mL] | MIC (Enterococcus faecalis) [µg/mL] | MIC (Escherichia coli) [µg/mL] | MIC (Klebsiella pneumoniae) [µg/mL] | MIC (Klebsiella oxytoca) [µg/mL] | MIC (Enterobacter) [µg/mL] | MIC (Klebsiella aerogenes) [µg/mL] | MIC (Citrobacter freundii) [µg/mL] | MIC (Proteus vulgaris) [µg/mL] | MIC (Candida albicans) [µg/mL] | MIC50 (Helicobacter pylori [3]) [µg/mL] | MIC90 (Helicobacter pylori [3]) [µg/mL] | MIC (Helicobacter pylori [4]) [µg/mL] | MIC (Helicobacter pylori [5]) [µg/mL] | MIC (Helicobacter pylori [6]) [µg/mL] | MIC (Helicobacter pylori [7]) [µg/mL] | MIC (Helicobacter pylori [8]) [µg/mL] | also measured |
| --- | --- | --- | --- | --- | --- | --- | --- | --- | --- | --- | --- | --- | --- | --- | --- | --- | --- | --- | --- | --- | --- |
| CCOC(=O)c1ccc(NC(=O)c2cc3cc(Br)cc(Br)c3oc2=O)cc1 | > 128 | > 128 | > 128 | > 128 | > 128 | > 128 | > 128 | > 128 | > 128 | > 128 | > 128 | > 128 | > 128 | 64 (≈ 129 µM) | 64 (≈ 129 µM) | 64 (≈ 129 µM) | 64 (≈ 129 µM) | 64 (≈ 129 µM) | 64 (≈ 129 µM) | 64 (≈ 129 µM) | MIC ([Candida] sake): > 128 µg/mL; MIC (Pichia kudriavzevii): > 128 µg/mL; inhibition (AGS [9]): inactive; inhibition (AGS [10]): inactive |
| O=C(O)c1ccc(NC(=O)c2cc3cc(O)ccc3oc2=O)cc1 | > 128 | > 128 | > 128 | > 128 | > 128 | > 128 | > 128 | > 128 | > 128 | > 128 | > 128 | > 128 | > 128 | 16 (≈ 49.2 µM) | > 128 | 16 (≈ 49.2 µM) | 4 (≈ 12.3 µM) | 16 (≈ 49.2 µM) | 16 (≈ 49.2 µM) | 4 (≈ 12.3 µM) | MIC ([Candida] sake): > 128 µg/mL; MIC (Pichia kudriavzevii): > 128 µg/mL; inhibition (AGS [9]): inactive; inhibition (AGS [10]): inactive |
| CCOC(=O)c1ccc(NC(=O)c2cc3cccc(O)c3oc2=O)cc1 | > 128 | > 128 | > 128 | > 128 | > 128 | > 128 | > 128 | > 128 | > 128 | > 128 | > 128 | > 128 | > 128 | > 128 | > 128 | > 128 | > 128 | > 128 | > 128 | > 128 | MIC ([Candida] sake): > 128 µg/mL; MIC (Pichia kudriavzevii): > 128 µg/mL; inhibition (AGS [9]): inactive; inhibition (AGS [10]): inactive |
| O=C(O)c1ccc(NC(=O)c2cc3cc(Br)cc(Cl)c3oc2=O)cc1 | > 128 | > 128 | > 128 | > 128 | > 128 | > 128 | > 128 | > 128 | > 128 | > 128 | > 128 | > 128 | > 128 | 8 (≈ 18.9 µM) | 32 (≈ 75.7 µM) | 32 (≈ 75.7 µM) | 16 (≈ 37.9 µM) | 32 (≈ 75.7 µM) | 16 (≈ 37.9 µM) | 32 (≈ 75.7 µM) | MIC ([Candida] sake): > 128 µg/mL; MIC (Pichia kudriavzevii): > 128 µg/mL; inhibition (AGS [9]): inactive; inhibition (AGS [10]): inactive |
| Cc1ncc([N+](=O)[O-])n1CCO [METRONIDAZOLE] | – | – | – | – | – | – | – | – | – | – | – | – | – | 2 (≈ 11.7 µM) | 128 (≈ 748 µM) | 128 (≈ 748 µM) | 64 (≈ 374 µM) | 64 (≈ 374 µM) | 128 (≈ 748 µM) | 128 (≈ 748 µM) | – |
| O=C(O)c1ccc(NC(=O)c2cc3cc([N+](=O)[O-])ccc3oc2=O)cc1 | > 128 | > 128 | > 128 | > 128 | > 128 | > 128 | > 128 | > 128 | > 128 | > 128 | > 128 | > 128 | > 128 | 128 (≈ 361 µM) | 128 (≈ 361 µM) | 128 (≈ 361 µM) | 128 (≈ 361 µM) | 64 (≈ 181 µM) | 128 (≈ 361 µM) | 64 (≈ 181 µM) | MIC ([Candida] sake): > 128 µg/mL; MIC (Pichia kudriavzevii): > 128 µg/mL; inhibition (AGS [9]): inactive; inhibition (AGS [10]): inactive |
| COc1ccc2cc(C(=O)Nc3ccc(C(=O)O)cc3)c(=O)oc2c1 | > 128 | > 128 | > 128 | > 128 | > 128 | > 128 | > 128 | > 128 | > 128 | > 128 | > 128 | > 128 | > 128 | > 128 | > 128 | > 128 | > 128 | > 128 | > 128 | > 128 | MIC ([Candida] sake): > 128 µg/mL; MIC (Pichia kudriavzevii): > 128 µg/mL; inhibition (AGS [9]): inactive; inhibition (AGS [10]): inactive |
| CCOC(=O)N1CCC(NC(=O)c2cc3ccccc3oc2=O)CC1 | > 128 | > 128 | > 128 | > 128 | > 128 | > 128 | > 128 | > 128 | > 128 | > 128 | > 128 | > 128 | > 128 | > 128 | > 128 | > 128 | 128 (≈ 372 µM) | > 128 | 128 (≈ 372 µM) | > 128 | MIC ([Candida] sake): > 128 µg/mL; MIC (Pichia kudriavzevii): > 128 µg/mL; inhibition (AGS [9]): inactive; inhibition (AGS [10]): inactive |
